Seven compounds from ChEMBL document CHEMBL4346731, “Novel meriolin derivatives as rapid apoptosis inducers” (Bioorg Med Chem, 2019) can be followed below.

Structures are written as SMILES. pIC50: −log10 of the molar value. Activity calls are given as the source filed them. The rule behind the calls is not given here.

Assay [1] relates to Ramos. Briefly: Antiproliferative activity against human Ramos cells assessed as reduction in cell viability after 24 hrs by resazurin dye-based spectrophotometric method. Format: functional. The method, boiled down: (§1)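 Cells (DSMZ stock) seeded at 0.5 x 10⁶ cells/mL and exposed to escalating compound concentrations (up to 30 μM) for 24 or 72 h; resazurin 40 μM added for the final 3 h. Resorufin fluorescence read at ex 535/em 590 nm. Viability normalized to 0.1% DMSO controls (100%). IC50 from nonlinear regression; mean of three independent experiments.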
Background: The colour change of resazurin is a common sign of viable cells or microbes.

Assay [2] relates to Ramos. Put plainly: Antiproliferative activity against human Ramos cells assessed as reduction in cell viability after 72 hrs by resazurin dye-based spectrophotometric method. Format: functional. The method, boiled down:
as §1

Assay [3] in a line: Antiproliferative activity against human Jurkat J16 cells assessed as reduction in cell viability after 24 hrs by resazurin dye-based spectrophotometric method. Format: functional. An outline of the steps:
as §1

The nature of assay [4]: Antiproliferative activity against human Jurkat J16 cells assessed as reduction in cell viability after 72 hrs by resazurin dye-based spectrophotometric method. Format: functional. An outline of the steps:
as §1

The subject of assay [5] is Ramos. Put plainly: Induction of apoptosis in human Ramos cells assessed as caspase-3 activation at 1 uM using AcDEVD-AMC as substrate preincubated for up to 8 hrs followed by substrate addition and measured after 60 mins by spectrophotometric method. Format: functional, cell-based. An outline of the steps: (§2)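 Cells in 96-well plates treated for up to 8 h, alongside staurosporine 2.5 μM as positive control. Lysis in caspase buffer (20 mM HEPES, 84 mM KCl, 10 mM MgCl₂, 200 μM EDTA/EGTA, 0.5% NP-40, protease inhibitors), then reaction buffer with Ac-DEVD-AMC added. AMC fluorescence increase followed at 37 °C for at least 60 min.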

Assay [6] relates to Ramos. Put plainly: Induction of apoptosis in human Ramos cells assessed as caspase-3 activation at 3 uM using AcDEVD-AMC as substrate preincubated for up to 8 hrs followed by substrate addition and measured after 60 mins by spectrophotometric method. Format: functional, cell-based. The method, boiled down: as §2
The species named for assay [7] is Homo sapiens. Briefly: Induction of apoptosis in human Jurkat J16 cells assessed as caspase-3 activation at 1 uM using AcDEVD-AMC as substrate preincubated for up to 8 hrs followed by substrate addition and measured after 60 mins by spectrophotometric method. Format: functional, cell-based. The method, boiled down: as §2
The species named for assay [8] is Homo sapiens. Put plainly: Induction of apoptosis in human Jurkat J16 cells assessed as caspase-3 activation at 3 uM using AcDEVD-AMC as substrate preincubated for up to 8 hrs followed by substrate addition and measured after 60 mins by spectrophotometric method. Format: functional, cell-based. The method, boiled down:
as §2

Assay [9] has as its system Ramos. Put plainly: Induction of apoptosis in human Ramos cells assessed as increase in cleaved PARP1 protein expression at 1 uM after 2 to 8 hrs by immunoblotting analysis. Format: functional, cell-based. The method, boiled down: (§3)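 Ramos cells exposed to compound for 2-8 h at concentrations chosen from the cytotoxicity data, with or without the pan-caspase inhibitor Q-VD-OPh (10 μM). Cells were harvested, lysed and immunoblotted with mouse anti-PARP1, using GAPDH as loading control. Detection used IRDye800/680 secondary antibodies on an infrared imager.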

For assay [10], the system named is Ramos. Briefly: Induction of apoptosis in human Ramos cells assessed as increase in cleaved PARP1 protein expression at 1 uM after 2 to 8 hrs in presence of caspace-inhibitor Q-VD-Oph by immunoblotting analysis. Format: functional, cell-based. The method, boiled down:
as §3
For orientation: A western blot detects proteins with antibodies after separation by electrophoresis.

The target of assay [11] is Sphingosine kinase 1 (Homo sapiens) (UniProt Q9NYA1). Put plainly: Inhibition of SK1 (unknown origin) at 10 uM using sphingosine as substrate preincubated for 15 mins followed by substrate addition and measured after 30 mins by fluorescence based assay relative to control. An outline of the steps:
(§4)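 Compound at 10 µM preincubated 15 min with SK1 (0.5 U/mL final) or SK2 (0.1 U/mL final). Sphingosine 5 µM plus ATP added; reaction 30 min (SK1) or 60 min (SK2) at room temperature. Buffer: 50 mM HEPES pH 7.5, 4 mM MgCl₂, 100 µM orthovanadate, 1 mM DTT, 0.01% Brij 35, 2 mM EGTA. Fluorescent detection reagent added for 60 min in the dark. Inhibition = 100 minus blank-corrected relative fluorescence. Triplicates, two independent experiments; mean ± SEM.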

The target of assay [12] is T1, Sphingosine kinase 2 (Homo sapiens) (UniProt Q9NRA0).
T1 sequence (whole entry): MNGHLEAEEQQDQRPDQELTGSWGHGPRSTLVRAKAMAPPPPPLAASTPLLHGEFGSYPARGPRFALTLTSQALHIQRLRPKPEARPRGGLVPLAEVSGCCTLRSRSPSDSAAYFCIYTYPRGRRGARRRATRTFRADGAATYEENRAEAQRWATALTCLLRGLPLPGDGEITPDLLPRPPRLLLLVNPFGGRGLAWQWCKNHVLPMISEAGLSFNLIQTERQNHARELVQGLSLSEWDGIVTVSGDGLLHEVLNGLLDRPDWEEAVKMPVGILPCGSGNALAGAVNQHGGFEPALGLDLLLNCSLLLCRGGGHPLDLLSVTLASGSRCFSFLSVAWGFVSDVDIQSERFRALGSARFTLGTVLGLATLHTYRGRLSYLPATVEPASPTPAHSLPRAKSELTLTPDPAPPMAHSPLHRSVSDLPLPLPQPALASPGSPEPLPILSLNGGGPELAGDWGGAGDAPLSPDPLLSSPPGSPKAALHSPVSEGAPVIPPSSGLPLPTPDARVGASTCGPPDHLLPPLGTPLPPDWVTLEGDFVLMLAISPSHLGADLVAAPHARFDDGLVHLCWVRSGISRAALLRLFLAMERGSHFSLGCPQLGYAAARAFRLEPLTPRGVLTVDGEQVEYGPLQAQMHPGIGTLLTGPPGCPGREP
Put plainly: Inhibition of SK2 (unknown origin) at 10 using sphingosine as substrate preincubated for 15 mins followed by substrate addition and measured after 60 mins by fluorescence based assay relative to control. The method, boiled down:
as §4

Assay [13] relates to Ramos. Put plainly: Induction of apoptosis in human Ramos cells assessed as caspase-3 activation at 10 uM using AcDEVD-AMC as substrate preincubated for up to 8 hrs followed by substrate addition and measured after 60 mins by spectrophotometric method. Format: functional, cell-based. An outline of the steps: as §2
The species entered for assay [14] is Homo sapiens. Put plainly: Induction of apoptosis in human Jurkat J16 cells assessed as caspase-3 activation at 10 uM using AcDEVD-AMC as substrate preincubated for up to 8 hrs followed by substrate addition and measured after 60 mins by spectrophotometric method. Format: functional, cell-based. The method, boiled down:
as §2

Assay [15] deals with Ramos. Put plainly: Induction of apoptosis in human Ramos cells assessed as increase in cleaved PARP1 protein expression at 10 uM after 2 to 8 hrs by immunoblotting analysis. Format: functional, cell-based. The method, boiled down: as §3
Assay [16] relates to Ramos. Briefly: Induction of apoptosis in human Ramos cells assessed as increase in cleaved PARP1 protein expression at 10 uM after 2 to 8 hrs in presence of caspace-inhibitor Q-VD-Oph by immunoblotting analysis. Format: functional, cell-based. An outline of the steps:
as §3

The subject of assay [17] is Ramos. Put plainly: Induction of apoptosis in human Ramos cells assessed as increase in cleaved PARP1 protein expression at 0.1 uM after 2 to 8 hrs by immunoblotting analysis. Format: functional, cell-based. The method, boiled down:
as §3

Assay [18] has as its system Ramos. Briefly: Induction of apoptosis in human Ramos cells assessed as caspase-3 activation at 0.1 uM using AcDEVD-AMC as substrate preincubated for up to 8 hrs followed by substrate addition and measured after 60 mins by spectrophotometric method. Format: functional, cell-based. The method, boiled down:
as §2

In assay [19] the test system is Ramos. Put plainly: Induction of apoptosis in human Ramos cells assessed as caspase-3 activation at 0.3 uM using AcDEVD-AMC as substrate preincubated for up to 8 hrs followed by substrate addition and measured after 60 mins by spectrophotometric method. Format: functional, cell-based. An outline of the steps:
as §2

Assay [20] is filed under the species Homo sapiens. Briefly: Induction of apoptosis in human Jurkat J16 cells assessed as caspase-3 activation at 0.1 uM using AcDEVD-AMC as substrate preincubated for up to 8 hrs followed by substrate addition and measured after 60 mins by spectrophotometric method. Format: functional, cell-based. An outline of the steps: as §2
Assay [21] is filed under the species Homo sapiens. Put plainly: Induction of apoptosis in human Jurkat J16 cells assessed as caspase-3 activation at 0.3 uM using AcDEVD-AMC as substrate preincubated for up to 8 hrs followed by substrate addition and measured after 60 mins by spectrophotometric method. Format: functional, cell-based. An outline of the steps:
as §2

Assay [22] relates to Ramos. Put plainly: Induction of apoptosis in human Ramos cells assessed as increase in cleaved PARP1 protein expression at 0.1 uM after 2 to 8 hrs in presence of caspace-inhibitor Q-VD-Oph by immunoblotting analysis. Format: functional, cell-based. The method, boiled down: as §3
In assay [23] the test system is Ramos. Briefly: Induction of apoptosis in human Ramos cells assessed as caspase-3 activation at 2.5 uM using AcDEVD-AMC as substrate preincubated for up to 8 hrs followed by substrate addition and measured after 60 mins by spectrophotometric method. Format: functional, cell-based. The method, boiled down:
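Ramos cells (DSMZ) plated in 96-well plates and treated for up to 8 h. Cells were then lysed in caspase buffer (20 mM HEPES, 84 mM KCl, 10 mM MgCl2, 200 µM EDTA/EGTA, 0.5% NP-40, protease inhibitors). Reaction buffer with Ac-DEVD-AMC was added, and AMC fluorescence increase was read at 37 °C for at least 60 min. Positive control: staurosporine 2.5 µM.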

What is called pIC50 is −log10 of the IC50, conventionally taken in molar units. By inhibition is commonly meant the percentage by which the read-out fell short of the control. Low values mean a weak effect, high ones a strong effect.

Sequence of Sphingosine kinase 1 (Homo sapiens) (Q9NYA1 whole entry): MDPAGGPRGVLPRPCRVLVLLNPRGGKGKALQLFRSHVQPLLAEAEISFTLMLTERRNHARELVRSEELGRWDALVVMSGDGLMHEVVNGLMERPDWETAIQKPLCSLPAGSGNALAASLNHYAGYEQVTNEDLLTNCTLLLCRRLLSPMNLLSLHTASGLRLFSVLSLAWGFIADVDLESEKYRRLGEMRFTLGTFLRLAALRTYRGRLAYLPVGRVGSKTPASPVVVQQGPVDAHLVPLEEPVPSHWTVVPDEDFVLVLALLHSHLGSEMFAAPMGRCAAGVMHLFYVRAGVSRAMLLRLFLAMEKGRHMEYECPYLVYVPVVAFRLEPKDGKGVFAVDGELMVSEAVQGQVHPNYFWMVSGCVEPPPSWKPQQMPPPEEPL

For the compound `Nc1cc(-c2c[nH]c3ncccc23)ccn1`, the pIC50 in [1] is 6.01; in assay [2] it was 6.22; in assay [3] it was 6.06; in assay [4], 6.32. In addition, the result in [5], in [6], in assay [7], in assay [8] and in assay [9] was Active. Besides, in [10], the outcome was inactive. For the same compound, the inhibition was 10% in assay [11] and 39% in assay [12].

On to `COc1cc(-c2c[nH]c3ncccc23)nc(N)n1`, for which the outcome in [13], in [6], in assay [8], in [14] and in assay [15] was Active. The pIC50 in [1] is 5.22; in assay [2] it was 5.41; in assay [3], 5.25; in assay [4], 5.51. Besides, in assay [16], the result was inactive.

Consider `Nc1cc(-c2c[nH]c3ncccc23)cc(N)n1`, for which the result in assay [17], in assay [18], in assay [19], in assay [20] and in assay [21] was Active. For the same compound, the pIC50 is 6.96 in assay [1], 7.15 in assay [2], 6.96 in assay [3] and 7.22 in assay [4]. Also, the result in [22] was inactive. Also, the inhibition in assay [11] is 18%; in assay [12], 87%.

Turning to `Nc1nccc(-c2c[nH]c3ncccc23)n1` [MERIOLIN 1], the result in [13], in [6], in [8], in assay [14] and in [15] was Active. Besides, the pIC50 is 5.32 in assay [1], 5.43 in assay [2], 5.34 in assay [3] and 5.56 in [4]. Also, the result in assay [16] was inactive. Moreover, the inhibition came to 10% in [11] and 72% in assay [12].

`c1ccc(CNc2ccc(-c3c[nH]c4ncccc34)cn2)cc1`: the pIC50 in assay [1] was 6.52; in assay [2], 6.74; in assay [3], 6.62; in assay [4] it was 6.96. The result in assay [19], in [5], in [21], in [7] and in assay [9] was Active. Also, the result in assay [10] was inactive.

With `CN[C@@H]1C[C@H]2O[C@@](C)([C@@H]1OC)n1c3ccccc3c3c4c(c5c6ccccc6n2c5c31)C(=O)NC4`, in assay [23], the result was Active.

Take `Nc1cc(-c2c[nH]c3ncccc23)nc(N)n1`: the pIC50 was 6.43 in [1], 6.62 in [2], 6.37 in assay [3] and 6.68 in [4]. In addition, the result in assay [19], in [5], in [21], in [7] and in assay [9] was Active. Further, in assay [10], the result was inactive.
